According to ChEMBL document CHEMBL1795208 (J Med Chem, 2011):

Assays:
Type in all cases: functional, cell-based
MCF7 = experiment: Antiproliferative activity against human MCF7 cells expressing estrogen receptor after 72 hrs by MTS/PMS assay; conditions: MCF7, 72 h
Procedure, shortened: (§1)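 Cells kept in Advanced DMEM/F12 (1:1) with non-essential amino acids, 2 mM L-glutamine, penicillin, streptomycin and 10% FBS at 37 °C, 5% CO2. Seeded at 2000/well, attached overnight. Compound added in DMSO across a concentration range (1% DMSO final) for 72 h. Viable cells read by MTS/PMS and normalized to 1% DMSO controls (100%). IC50 taken from separate triplicate experiments.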

[1] = Antiproliferative activity against human androgen-dependent LNCaP-LN3 cells after 72 hrs by MTS/PMS assay; conditions: LNCaP-LN3, 72 h; procedure, shortened: as §1
SK-BR-3 = experiment: Antiproliferative activity against human SKBR3 cells expressing HER2 after 72 hrs by MTS/PMS assay; conditions: SK-BR-3, 72 h; procedure, shortened: as §1
[2] = Antiproliferative activity against human androgen-independent PC3MM2 cells after 72 hrs by MTS/PMS assay; conditions: PC3MM2, 72 h; procedure, shortened: as §1

| SMILES | IC50 (MCF7) | IC50 [1] | IC50 (SK-BR-3) | IC50 [2] |
| --- | --- | --- | --- | --- |
| COc1cccc(-c2cc(C(=O)Nc3cc4cc(OC)c(OC(N)=O)c(C)c4oc3=O)ccc2OC)c1 | 6.29 µM | 3.55 µM | 6.83 µM | 2.62 µM |
| COc1cccc(-c2cc(C(=O)Nc3cc4cc(OC)c(O[C@H]5OCC[C@@H](O)[C@H]5O)c(C)c4oc3=O)ccc2OC)c1 | 64.5 µM | 14.9 µM | 12.5 µM | 25.4 µM |
| COc1cccc(-c2cc(C(=O)Nc3cc4ccc(O[C@H]5C[C@H](O)CCO5)c(OC)c4oc3=O)ccc2OC)c1 | 95.8 µM | 11.5 µM | 8.75 µM | – |
| CNC(=O)Oc1ccc2cc(NC(=O)c3ccc(OC)c(-c4cccc(OC)c4)c3)c(=O)oc2c1C | 1.72 µM | 3.75 µM | 2.4 µM | 5.22 µM |
| COc1cccc(-c2cc(C(=O)Nc3cc4ccc(O[C@@H]5O[C@H](CO)C[C@@H](O)[C@H]5O)c(OC)c4oc3=O)ccc2OC)c1 | 14.3 µM | 6.78 µM | 11.8 µM | 17.9 µM |
| COc1c(OC2CCN(C)CC2)ccc2cc(NC(=O)c3cc4ccccc4[nH]3)c(=O)oc12 | 1.86 µM | 12.6 µM | 2.58 µM | 7.93 µM |
| COc1cccc(-c2cc(C(=O)Nc3cc4ccc(OC(N)=O)c(OC)c4oc3=O)ccc2OC)c1 | 5.56 µM | 4.83 µM | 76.8 µM | > 100 µM |
| COc1cccc(-c2cc(C(=O)Nc3cc4ccc(OS(C)(=O)=O)c(OC)c4oc3=O)ccc2OC)c1 | > 100 µM | 0.87 µM | > 100 µM | – |
| COc1cccc(-c2cc(C(=O)Nc3cc4ccc(OS(=O)(=O)c5ccc(C)cc5)c(OC)c4oc3=O)ccc2OC)c1 | > 100 µM | 0.11 µM | > 100 µM | – |
| COc1cccc(-c2cc(C(=O)Nc3cc4ccc(OC5OC(C)(C)[C@H](OC)[C@@H](O)[C@H]5O)c(C)c4oc3=O)ccc2OC)c1 (stereo partly specified) | 18.7 µM | – | 7.5 µM | – |
| COc1cccc(-c2cc(C(=O)Nc3cc4cc(OC)c(OC5CC(C)C[C@@H](O)[C@H]5O)c(C)c4oc3=O)ccc2OC)c1 (stereo partly specified) | > 100 µM | – | > 100 µM | – |
| COc1c(OC2CCN(C)CC2)ccc2cc(NC(=O)c3ccc(O)c(CC=C(C)C)c3)c(=O)oc12 | 1.54 µM | – | 0.92 µM | 3.53 µM |
| COc1cccc(-c2cc(C(=O)Nc3cc4cc(OC)c(OC5CC(C)(C)C[C@@H](O)[C@H]5O)c(C)c4oc3=O)ccc2OC)c1 (stereo partly specified) | > 100 µM | – | > 100 µM | – |
| COc1c(OCCCN(C)C)ccc2cc(NC(=O)c3ccc(O)c(CC=C(C)C)c3)c(=O)oc12 | 3.26 µM | – | 0.77 µM | 9.24 µM |
| CC(C)=CCc1cc(C(=O)Nc2cc3ccc(OC4CCN(C)CC4)c(C)c3oc2=O)ccc1O | – | – | – | 1.37 µM |
| COc1cc2cc(NC(=O)c3ccc(OC(C)=O)c(CC=C(C)C)c3)c(=O)oc2c(C)c1OC1CCN(C)CC1 | 0.58 µM | – | 0.42 µM | 1.41 µM |
| COc1cccc(-c2cc(C(=O)Nc3cc4cc(OC)c(OCC(O)CO)c(C)c4oc3=O)ccc2OC)c1 (stereo unspecified) | 20.5 µM | – | 19.4 µM | – |
| COc1cccc(-c2cc(C(=O)Nc3cc4ccc(O[C@H]5OCC[C@H]5O)c(C)c4oc3=O)ccc2OC)c1 | > 100 µM | 5.34 µM | > 100 µM | – |
| COc1cccc(-c2cc(C(=O)Nc3cc4ccc(OC5CCC[C@@H](O)[C@H]5O)c(OC)c4oc3=O)ccc2OC)c1 (stereo partly specified) | 5.46 µM | – | 7.44 µM | – |
| CC(=O)Oc1ccc(C(=O)Nc2cc3ccc(OCCCN(C)C)c(C)c3oc2=O)cc1CC=C(C)C | – | – | – | 1.42 µM |
| CO[C@H]1[C@H](OC(=O)c2ccc(C)[nH]2)[C@H](O)[C@@H](Oc2ccc3c(O)c(NC(=O)c4c[nH]c(C(=O)Nc5c(O)c6ccc(O[C@H]7OC(C)(C)[C@@H](OC)[C@H](OC(=O)c8ccc(C)[nH]8)[C@@H]7O)c(C)c6oc5=O)c4C)c(=O)oc3c2C)OC1(C)C [COUMERMYCIN A1] | – | – | 70 µM | – |
| COc1cccc(-c2cc(C(=O)Nc3cc4ccc(OC5CC(C)(C)C[C@@H](O)[C@H]5O)c(OC)c4oc3=O)ccc2OC)c1 (stereo partly specified) | 1.56 µM | – | 3.45 µM | – |
| CO[C@@H]1[C@@H](OC(N)=O)[C@@H](O)[C@H](Oc2ccc3cc(NC(=O)c4ccc(O)c(CC=C(C)C)c4)c(=O)oc3c2C)OC1(C)C | – | – | 7.5 µM | – |
| COc1cccc(-c2cc(C(=O)Nc3cc4ccc(OCC(O)CO)c(C)c4oc3=O)ccc2OC)c1 (stereo unspecified) | > 50 µM | – | > 50 µM | 0.19 µM |
| COc1c(OC2CCN(C)CC2)ccc2cc(NC(=O)c3ccc(OC(C)=O)c(CC=C(C)C)c3)c(=O)oc12 | 1.64 µM | – | 1.07 µM | 3.98 µM |
| CO[C@@H]1[C@@H](O)[C@@H](O)[C@H](Oc2ccc3cc(NC(=O)c4ccc(O)c(CC=C(C)C)c4)c(=O)oc3c2C)OC1(C)C | – | – | 0.5 µM | – |
| COc1c(OCCCN(C)C)ccc2cc(NC(=O)c3ccc(OC(C)=O)c(CC=C(C)C)c3)c(=O)oc12 | 2.14 µM | – | 0.78 µM | 4.59 µM |
